Measurements reported in ChEMBL document CHEMBL4725369, “Multicomponent Synthesis, Binding Mode, and Structure-Activity Relationship of Selective Histone Deacetylase 6 (HDAC6) Inhibitors with Bifurcated Capping Groups” (J Med Chem, 2020).
Calls of active or inactive are those of the source. No cut-off for these calls is given here.

Columns and labels:
Histone deacetylase 1 = Histone deacetylase 1 (Homo sapiens, UniProt Q13547); assay: Inhibition of human recombinant HDAC1 using ZMAL (Z-Lys(Ac)-AMC) fluorogenic substrate incubated for 90 mins by fluorescence based assay
Histone deacetylase 1, sequence (Q13547 whole entry): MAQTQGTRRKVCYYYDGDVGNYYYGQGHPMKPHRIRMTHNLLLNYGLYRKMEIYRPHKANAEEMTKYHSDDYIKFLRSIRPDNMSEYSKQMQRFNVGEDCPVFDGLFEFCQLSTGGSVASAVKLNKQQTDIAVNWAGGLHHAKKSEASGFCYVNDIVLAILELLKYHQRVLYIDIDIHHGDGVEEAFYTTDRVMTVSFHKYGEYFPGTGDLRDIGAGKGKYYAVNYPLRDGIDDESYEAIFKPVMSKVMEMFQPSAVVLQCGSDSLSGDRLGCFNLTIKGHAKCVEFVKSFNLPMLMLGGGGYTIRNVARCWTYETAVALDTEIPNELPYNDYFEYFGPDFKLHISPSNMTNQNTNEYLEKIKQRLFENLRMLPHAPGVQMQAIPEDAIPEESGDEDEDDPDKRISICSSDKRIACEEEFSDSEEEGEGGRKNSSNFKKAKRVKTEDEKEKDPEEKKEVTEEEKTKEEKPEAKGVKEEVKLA

[1] = target: T1, Protein deacetylase HDAC6 (Homo sapiens, UniProt Q9UBN7); assay: Inhibition of human recombinant HDAC6 using ZMAL (Z-Lys(Ac)-AMC) fluorogenic substrate incubated for 90 mins by fluorescence based assay
T1 sequence (Q9UBN7 whole entry): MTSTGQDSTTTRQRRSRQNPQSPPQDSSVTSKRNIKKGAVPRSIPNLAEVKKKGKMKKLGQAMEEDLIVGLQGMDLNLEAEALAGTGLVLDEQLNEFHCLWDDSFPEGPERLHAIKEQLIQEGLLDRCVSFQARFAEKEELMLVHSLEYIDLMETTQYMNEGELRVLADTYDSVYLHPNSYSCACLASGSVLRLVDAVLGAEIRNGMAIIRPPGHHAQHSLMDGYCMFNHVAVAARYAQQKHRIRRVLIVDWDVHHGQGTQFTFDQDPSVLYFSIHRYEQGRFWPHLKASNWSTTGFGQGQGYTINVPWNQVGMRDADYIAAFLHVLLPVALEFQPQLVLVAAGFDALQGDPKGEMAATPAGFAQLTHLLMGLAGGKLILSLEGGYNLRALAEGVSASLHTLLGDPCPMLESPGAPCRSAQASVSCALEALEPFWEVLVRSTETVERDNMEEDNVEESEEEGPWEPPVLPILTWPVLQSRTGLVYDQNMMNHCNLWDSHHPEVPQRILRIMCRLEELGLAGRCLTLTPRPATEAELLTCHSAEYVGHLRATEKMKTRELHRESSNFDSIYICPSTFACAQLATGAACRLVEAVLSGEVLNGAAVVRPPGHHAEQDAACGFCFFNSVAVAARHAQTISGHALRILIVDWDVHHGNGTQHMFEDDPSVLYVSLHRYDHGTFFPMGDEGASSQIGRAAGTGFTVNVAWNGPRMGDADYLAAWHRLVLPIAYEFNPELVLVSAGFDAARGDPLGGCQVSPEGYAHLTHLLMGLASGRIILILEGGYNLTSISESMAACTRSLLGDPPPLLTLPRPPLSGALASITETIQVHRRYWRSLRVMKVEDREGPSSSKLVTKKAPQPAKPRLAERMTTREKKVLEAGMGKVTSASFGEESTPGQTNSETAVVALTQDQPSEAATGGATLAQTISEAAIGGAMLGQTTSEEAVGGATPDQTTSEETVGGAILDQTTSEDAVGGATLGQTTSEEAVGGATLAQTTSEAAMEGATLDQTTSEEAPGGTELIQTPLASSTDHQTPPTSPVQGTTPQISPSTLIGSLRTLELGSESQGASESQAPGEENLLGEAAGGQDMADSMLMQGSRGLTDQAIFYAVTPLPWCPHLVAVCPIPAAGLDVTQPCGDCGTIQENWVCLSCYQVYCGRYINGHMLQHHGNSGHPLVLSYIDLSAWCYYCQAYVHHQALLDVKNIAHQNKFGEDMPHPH

[2] = target: Class 1 histone deacetylase (Homo sapiens) (UniProt Q13547+O15379+Q92769+Q9BY41); assay: Inhibition of class-1 HDAC in human HL60 cells assessed as induction of histone H3 acetylation at 2.5 to 5 uM incubated for 24 hrs by immunoblot analysis; format: cell-based; settings: HL-60, dose microM 2.5-5, time […]
SUP-B15 = assay: Cytotoxicity in human SUP-B15 cells assessed as reduction in cell viability incubated for 72 hrs by cell-Titer-Glo luminescent cell viability assay; format: cell-based; settings: SUP-B15, 72 h
In short: (§1)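 Leukaemia lines kept in RPMI 1640 with 20% FCS (SUP-B15 in McCoy's 5A with 20% FCS). Compound dispensed digitally at increasing concentrations from 1 μM to 50 μM. Viability read by CellTiter-Glo luminescence after 72 h. Raw data were normalized to controls and IC50 was fitted by sigmoid nonlinear regression.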

HL-60 [3] = assay: Potentiation of bortezomib-induced apoptosis in human HL-60 cells assessed as increase in number of late apoptotic/dead cells at 2.5 to 5 uM incubated for 24 hrs in presence of 0.6 to 1.2 nM bortezomib- by Annexin V and PI staining based FACS analysis; format: functional, cell-based; settings: dose microM 2.5-5, time […]
In short: (§2)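 HL60 cells in RPMI 1640 with 10% FCS at 37°C, 5% CO2. Cells were exposed to test compound at 2.5 or 5 μM, alone or combined with bortezomib, for 24 h. Annexin V/propidium iodide staining was read by FACS; n=3, with paired two-tailed Student's t-test.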

CCRF-HSB-2 [4] = assay: Cytotoxicity in human CCRF-HSB-2 cells assessed as reduction in cell viability at 2.5 to 5 uM incubated for 72 hrs by cell-Titer-Glo luminescent cell viability assay; format: cell-based; settings: ccrf-hsb-2, 72 h, dose 2.5-5 µM
In short: (§3)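 HSB-2 cells in RPMI 1640 with 20% FCS on a semi-automated combination platform. Test compound was fixed at 2.5 or 5 μM, alone or with chemotherapeutics and glucocorticoids dispensed at 10 nM-25 μM. Viability read by CellTiter-Glo luminescence after 72 h.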

[5] = target: T2, Protein deacetylase HDAC6 (Homo sapiens) (UniProt Q9UBN7); assay: Inhibition of HDAC6 in human HL60 cells assessed as induction of alpha-tubulin acetylation at 2.5 to 5 uM incubated for 24 hrs by immunoblot analysis; format: cell-based; settings: HL-60, dose microM 2.5-5, time […]
T2 sequence (whole entry): T1 sequence (Q9UBN7 whole entry)

CCRF-HSB-2 [6] = assay: Potentiation of […]-induced cytotoxicity in human CCRF-HSB-2 cells assessed as reduction in cell viability at 2.5 to 5 uM incubated for 72 hrs in presence of 10 nM daunorubicin by cell-Titer-Glo luminescent cell viability assay; format: functional, cell-based; settings: dose microM 2.5-5, time 72.0 hrs; in short: as §3
TALL-1 = assay: Cytotoxicity in human TALL-1 cells assessed as reduction in cell viability incubated for 72 hrs by cell-Titer-Glo luminescent cell viability assay; format: cell-based; settings: TALL-1, 72 h; in short: as §1
[7] = Intrinsic clearance in human liver microsomes; format: ADME, Microsome
Histone deacetylase 4 = Histone deacetylase 4 (Homo sapiens, UniProt P56524); assay: Inhibition of human recombinant HDAC4 using Boc-Lys-(epsilon-Tfa)-AMC fluorogenic substrate incubated for 90 mins by fluorescence based assay
Histone deacetylase 4, sequence (P56524 whole entry): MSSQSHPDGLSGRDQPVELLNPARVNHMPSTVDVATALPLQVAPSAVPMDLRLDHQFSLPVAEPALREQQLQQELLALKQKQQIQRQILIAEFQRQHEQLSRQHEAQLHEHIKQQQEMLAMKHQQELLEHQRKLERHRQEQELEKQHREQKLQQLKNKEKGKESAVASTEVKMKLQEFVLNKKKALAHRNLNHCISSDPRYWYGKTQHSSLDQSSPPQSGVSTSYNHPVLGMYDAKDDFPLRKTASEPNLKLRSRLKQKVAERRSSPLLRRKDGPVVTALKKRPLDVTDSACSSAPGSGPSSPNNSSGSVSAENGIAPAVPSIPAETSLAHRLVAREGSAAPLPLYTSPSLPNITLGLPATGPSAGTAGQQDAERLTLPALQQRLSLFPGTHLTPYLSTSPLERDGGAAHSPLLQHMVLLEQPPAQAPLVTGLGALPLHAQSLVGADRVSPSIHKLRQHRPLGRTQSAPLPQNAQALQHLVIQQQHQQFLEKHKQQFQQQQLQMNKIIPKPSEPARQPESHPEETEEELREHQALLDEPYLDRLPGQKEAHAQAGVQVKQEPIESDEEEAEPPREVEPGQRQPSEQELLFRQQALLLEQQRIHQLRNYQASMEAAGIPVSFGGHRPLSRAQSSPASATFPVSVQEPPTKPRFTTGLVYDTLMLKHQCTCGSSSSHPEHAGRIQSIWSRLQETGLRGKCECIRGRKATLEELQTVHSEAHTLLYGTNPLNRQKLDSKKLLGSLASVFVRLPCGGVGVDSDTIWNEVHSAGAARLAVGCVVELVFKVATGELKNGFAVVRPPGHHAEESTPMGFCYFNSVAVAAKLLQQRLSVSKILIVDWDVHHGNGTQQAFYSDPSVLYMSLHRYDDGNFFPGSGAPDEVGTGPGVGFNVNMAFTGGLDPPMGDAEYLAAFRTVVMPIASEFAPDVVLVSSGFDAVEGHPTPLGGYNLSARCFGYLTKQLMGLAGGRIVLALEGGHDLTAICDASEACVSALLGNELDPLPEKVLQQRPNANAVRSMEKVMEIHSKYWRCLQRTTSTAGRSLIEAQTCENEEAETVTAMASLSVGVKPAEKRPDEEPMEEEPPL
In short: (§4)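 Human recombinant HDAC4 or HDAC8, 20 ng per well, in Tris-HCl pH 8.0 buffer with 1 mg/mL BSA. Enzyme was preincubated 5 min with inhibitor, then started with Boc-Lys(ε-Tfa)-AMC, 100 μM for HDAC4 or 60 μM for HDAC8. […] Fluorescence ex 355/em 460 nm was read 15 min later.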

Histone deacetylase 3 = Histone deacetylase 3 (Homo sapiens, UniProt O15379); assay: Inhibition of human recombinant HDAC3 using ZMAL (Z-Lys(Ac)-AMC) fluorogenic substrate incubated for 90 mins by fluorescence based assay
Histone deacetylase 3, sequence (O15379 whole entry): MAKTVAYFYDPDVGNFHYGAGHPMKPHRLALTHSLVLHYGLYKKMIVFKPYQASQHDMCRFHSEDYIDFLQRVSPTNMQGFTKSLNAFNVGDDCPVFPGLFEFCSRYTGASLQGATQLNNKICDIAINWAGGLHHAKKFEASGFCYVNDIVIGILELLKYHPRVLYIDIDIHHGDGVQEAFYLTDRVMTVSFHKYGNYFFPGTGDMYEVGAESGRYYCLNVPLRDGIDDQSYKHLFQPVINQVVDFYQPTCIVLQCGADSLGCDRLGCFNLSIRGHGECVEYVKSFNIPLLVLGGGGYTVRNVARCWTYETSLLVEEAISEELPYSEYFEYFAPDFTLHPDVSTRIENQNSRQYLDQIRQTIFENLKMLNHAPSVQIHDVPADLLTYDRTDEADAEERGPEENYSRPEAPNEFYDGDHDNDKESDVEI
In short: (§5)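 Enzyme was incubated with compound and ZMAL substrate (21.43 μM stock in assay buffer) for 90 min at 37 °C. Trypsin development followed for 30 min at 37 °C, then fluorescence at ex 355/em 460 nm. Duplicates, at least two independent experiments.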

CCRF-HSB-2 [8] = assay: Potentiation of epirubicin-induced cytotoxicity in human CCRF-HSB-2 cells assessed as reduction in cell viability at 2.5 to 5 uM incubated for 72 hrs in presence of 10 nM epirubicin1 by cell-Titer-Glo luminescent cell viability assay; format: functional, cell-based; settings: dose microM 2.5-5, time 72.0 hrs; in short: as §3
Histone deacetylase 8 = target: T3, Histone deacetylase 8 (Homo sapiens, UniProt Q9BY41); assay: Inhibition of human recombinant HDAC8 using Boc-Lys-(epsilon-Tfa)-AMC fluorogenic substrate incubated for 90 mins by fluorescence based assay; in short: as §4
T3 sequence (Q9BY41 whole entry): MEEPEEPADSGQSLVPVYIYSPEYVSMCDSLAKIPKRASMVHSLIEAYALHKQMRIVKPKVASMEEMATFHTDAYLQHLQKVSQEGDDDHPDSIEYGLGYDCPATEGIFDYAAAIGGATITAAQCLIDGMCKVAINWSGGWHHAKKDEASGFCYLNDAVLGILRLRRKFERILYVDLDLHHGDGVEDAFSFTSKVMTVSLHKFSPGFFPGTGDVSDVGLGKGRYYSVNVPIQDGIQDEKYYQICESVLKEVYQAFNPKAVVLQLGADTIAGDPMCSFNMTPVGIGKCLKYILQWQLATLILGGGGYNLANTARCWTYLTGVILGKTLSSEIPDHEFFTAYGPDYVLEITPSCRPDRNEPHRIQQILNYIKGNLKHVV

HL-60 [9] = assay: Induction of apoptosis in human HL-60 cells at 2.5 to 5 uM incubated for 24 hrs by Annexin V and PI staining based FACS analysis; format: cell-based; settings: hl-60, 24 h, dose 2.5-5 µM; in short: as §2
Histone deacetylase 2 = Histone deacetylase 2 (Homo sapiens, UniProt Q92769); assay: Inhibition of human recombinant HDAC2 using ZMAL (Z-Lys(Ac)-AMC) fluorogenic substrate incubated for 90 mins by fluorescence based assay; in short: as §5
Histone deacetylase 2, sequence (Q92769 whole entry): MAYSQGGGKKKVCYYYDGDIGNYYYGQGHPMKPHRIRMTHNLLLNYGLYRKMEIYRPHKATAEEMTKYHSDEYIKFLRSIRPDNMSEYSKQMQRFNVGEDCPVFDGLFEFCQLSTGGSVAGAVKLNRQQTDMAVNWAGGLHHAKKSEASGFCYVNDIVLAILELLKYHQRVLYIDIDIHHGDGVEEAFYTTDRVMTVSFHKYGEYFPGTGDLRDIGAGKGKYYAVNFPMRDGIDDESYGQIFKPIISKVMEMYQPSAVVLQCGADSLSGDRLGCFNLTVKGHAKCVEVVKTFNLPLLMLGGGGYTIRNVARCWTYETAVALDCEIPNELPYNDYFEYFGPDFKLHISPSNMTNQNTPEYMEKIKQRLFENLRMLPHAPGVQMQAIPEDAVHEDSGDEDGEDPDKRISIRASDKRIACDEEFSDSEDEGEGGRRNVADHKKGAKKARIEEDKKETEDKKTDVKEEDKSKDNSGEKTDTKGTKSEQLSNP

CCRF-HSB-2 [10] = assay: Cytotoxicity in human CCRF-HSB-2 cells assessed as reduction in cell viability incubated for 72 hrs by cell-Titer-Glo luminescent cell viability assay; format: cell-based; settings: CCRF-HSB-2, 72 h; in short: as §1
[11] = Intrinsic clearance in mouse liver microsomes; format: ADME, Microsome
Jurkat = assay: Cytotoxicity in human Jurkat cells assessed as reduction in cell viability incubated for 72 hrs by cell-Titer-Glo luminescent cell viability assay; format: cell-based; in short: as §1
MOLT-4 = assay: Cytotoxicity in human MOLT-4 cells assessed as reduction in cell viability incubated for 72 hrs by cell-Titer-Glo luminescent cell viability assay; format: cell-based; settings: MOLT-4, 72 h
In short: (§6)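 Cells were exposed in 384-well format to a digitally dispensed concentration series of 1–50 μM. Viability was read by CellTiter-Glo luminescence after 72 h. Data were normalized to controls, and IC50 came from nonlinear regression of a sigmoid dose curve. K562 was maintained in RPMI 1640 with 10% FCS at 37 °C and 5% CO2. MOLT-4 was maintained in RPMI 1640 with 20% FCS.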

K562 = assay: Cytotoxicity in human K562 cells assessed as reduction in cell viability incubated for 72 hrs by cell-Titer-Glo luminescent cell viability assay; format: cell-based; settings: K562, 72 h; in short: as §6

Row | IC50 (Histone deacetylase 1) [µM] | IC50 [1] [µM] | Compound | further results
1 | 1.24 | 0.03 | O=C(NO)c1ccc(CN(Cc2nnnn2Cc2ccccc2)C(=O)c2ccccc2)cc1 | –
2 | 2.37 | 0.07 | O=C(NO)c1ccc(CN(Cc2nnnn2C2CCCCC2)C(=O)c2ccccc2)cc1 | –
3 | 4.06 | 0.12 | O=C(NO)c1ccc(CNC(c2ccccc2)c2nnnn2C2CCCCC2)cc1 (stereo not drawn) | –
4 | 8.24 | 0.33 | CC(C)(C)n1nnnc1CNCc1ccc(C(=O)NO)cc1 | –
5 | 5.18 | 0.03 | O=C(NO)c1ccc(CN(Cc2nnnn2Cc2ccccc2)C(=O)c2ccccc2C(F)(F)F)cc1 | inhibition [2]: inactive; IC50 (SUP-B15): 22.5 µM; Activity (HL-60 [3]): Active; Activity (CCRF-HSB-2 [4]): Non-Toxic; inhibition [5]: Active; Activity (CCRF-HSB-2 [6]): Active; IC50 (TALL-1): 49.4 µM; CLint [7]: 30 µL/min/mg; IC50 (Histone deacetylase 4): 55.4 µM; IC50 (Histone deacetylase 3): 8.48 µM; Activity (CCRF-HSB-2 [8]): Active; IC50 (Histone deacetylase 8): 14.7 µM; Activity (HL-60 [9]): Non-Toxic; IC50 (Histone deacetylase 2): 2.26 µM; IC50 (CCRF-HSB-2 [10]): 51.8 µM; CLint [11]: 26 µL/min/mg; IC50 (Jurkat): 32.1 µM; IC50 (MOLT-4): 42.4 µM; IC50 (K562): 41.6 µM
6 | 2.45 | 0.1 | O=C(NO)c1ccc(CNCc2nnnn2Cc2ccccc2)cc1 | –
7 | 3.37 | 0.1 | O=C(NO)c1ccc(CNC(c2ccccc2)c2nnnn2Cc2ccccc2)cc1 (stereo not drawn) | –
8 | 2.01 | 0.12 | CCCCC(NCc1ccc(C(=O)NO)cc1)c1nnnn1Cc1ccccc1 (stereo not drawn) | –
9 | 1.78 | 0.32 | CC(C)c1ccc(C(=O)N(Cc2ccc(C(=O)NO)cc2)Cc2nnnn2Cc2ccccc2)cc1 | –
10 | 3.03 | 0.06 | Cc1ccccc1C(=O)N(Cc1ccc(C(=O)NO)cc1)Cc1nnnn1C1CCCCC1 | –
11 | 0.9 | 0.08 | Cc1cc(C)cc(C(=O)N(Cc2ccc(C(=O)NO)cc2)Cc2nnnn2Cc2ccccc2)c1 | –
12 | 2.06 | 0.12 | O=C(NO)c1ccc(CNCc2nnnn2C2CCCCC2)cc1 | –
